Assay outcomes (PubChem)
GPR7 antagonist = blocks human GPR7 receptor signaling; 290,000 tested, 1.1% active; AID 1861; P48145; inhibition, % at 4.4 µM; GPR7-expressing cells, fluorescence antagonist assay; in the data active = inhibition above about 16%, passing the limit was not always enough;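 also: cells stimulated with the agonist NPW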
Target sequence (P48145 whole entry, looked up): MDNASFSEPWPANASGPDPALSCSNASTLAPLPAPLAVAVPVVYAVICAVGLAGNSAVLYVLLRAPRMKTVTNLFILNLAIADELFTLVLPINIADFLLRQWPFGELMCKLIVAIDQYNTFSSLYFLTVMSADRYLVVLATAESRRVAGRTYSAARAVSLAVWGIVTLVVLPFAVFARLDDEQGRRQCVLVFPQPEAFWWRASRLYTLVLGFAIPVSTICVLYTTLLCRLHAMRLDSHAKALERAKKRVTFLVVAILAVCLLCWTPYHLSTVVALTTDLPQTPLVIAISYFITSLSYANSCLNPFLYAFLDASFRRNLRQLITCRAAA
HCV NS3 hel inh = blocks Hepatitis C virus NS3 helicase unwinding; NS3 helicase DNA unwinding, Cy5 molecular beacon fluorescence; inhibition, % at 10.9 µM; 290,000 tested, 0.56% active; AID 1800;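 active = inhibition above the mean of all tested compounds plus 3 SD, set per campaign, cut at about 35% in these data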
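Compound dosing – single dose, 10.9 µM nominal final, DMSO 0.8% final · System – NS3 helicase fragment of HCV · Buffer or medium – MOPS pH 6.5, MgCl2, DTT, Tween20, BSA · Signal – Cy5 beacon fluorescence read at start and 1 h · Also added – annealed dual-labelled DNA beacon duplex, ATP-started · Schedule – 1 h at 25 °C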
core dimer inh = HCV core protein dimerization inhibition. TR-FRET GST/Flag-core106 dimerization, 1536-well. inhibition, % at 5 µM. 300,000 tested, 0.33% active. AID 1899;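 active = inhibition above the mean of all tested compounds plus 3 SD, set per screening campaign, cut at about 45% in these data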
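Assay system – GST-tagged and Flag-tagged HCV core protein residues 1-106 · Quantity – core106 proteins, GST 13.5 nM and Flag 17 nM · Benchmarks – unlabelled core106 and no-GST-core106 wells · Read-out basis – percent inhibition of core106 dimerization signal · Detection – time-resolved FRET, ex 340 nm, em 617 and 671 nm · Schedule – 4 h at 22.5 °C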
ZTA DNA inh = counter-screen for EBNA-1 inhibitors: inhibitors of Epstein-Barr virus ZTA; AID 2234; ZTA-DNA binding, fluorescence polarization; 320,000 tested, 0.15% active; inhibition, % at 11 µM; in the data active = inhibition above about 33%
Target sequence (P03206 whole entry, looked up): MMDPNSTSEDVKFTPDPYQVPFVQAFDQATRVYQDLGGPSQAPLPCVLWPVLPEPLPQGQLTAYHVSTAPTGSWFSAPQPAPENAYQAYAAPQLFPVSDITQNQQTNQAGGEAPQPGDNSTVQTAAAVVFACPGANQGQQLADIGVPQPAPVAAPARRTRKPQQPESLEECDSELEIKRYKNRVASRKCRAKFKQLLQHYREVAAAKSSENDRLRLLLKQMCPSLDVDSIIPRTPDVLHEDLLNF
EBNA-1 inh = blocks EBNA-1 binding to DNA. EBNA-1 DNA binding, fluorescence polarization. inhibition, % at 14.8 µM. 300,000 tested, 0.34% active. AID 1950; in the data active = inhibition above about 28%
EBV gp42 block = EBV gp42 inhibition | Q1HVG2 | Fluorescence polarization binding assay, mP read-out | inhibition, % (tested at 21.74 µM) | 220,000 tested, 0.42% active | AID 1085; in the data active = inhibition above about 50%
A number is an active result; 0 = inactive; - = no result given; ! = not active in a repeat. In the library only some 2.3% were active in any assay of this set; here they are far more common.

SMILES	GPR7 antagonist	HCV NS3 hel inh	core dimer inh	ZTA DNA inh	EBNA-1 inh	EBV gp42 block
CCCCC(=O)Nc1nnc(C2=COCCO2)o1	0	0	0	0	0	0
COc1ccc(C(=O)NCCn2cc(SCC(=O)Nc3nnc(C)s3)c3ccccc32)cc1	0	0	0	0	0	0
CCCCCCCCCC[n+]1cccc2c3ccccc3ccc21	69.9	0	-	-	-	0
N#Cc1c2nc3ccccc3nc2n2cc(NC(=O)c3ccc(F)cc3)ccc12	0	0	-	-	-	106
Cc1nc2ccc(NS(=O)(=O)c3c(F)cc(F)cc3Br)cc2s1	-	-	-	0	-	-
COc1cccc(-n2nnnc2S(C)(=O)=O)c1	28	0	0	0	0	0
CCCCNC(=S)NCC(c1ccccc1)c1c[nH]c2ccccc12 (centres undefined)	0	0	0	0	0	-
O=c1cc(CN2CCCc3ccccc32)nc2sccn12	0	0	0	0	0	0
COc1ccc(N2CSC3=C(C#N)C(c4cc(OC)c(OC)cc4OC)CC(=O)N3C2)c(OC)c1 (centres undefined)	0	66	0	0	0	0
O=C(O)c1cc(O)c2c(c1)[C@H]([C@H]1c3cc(C(=O)O)cc(O)c3C(=O)c3c(O[C@@H]4O[C@H](CO)[C@@H](O)[C@H](O)[C@H]4O)cccc31)c1cccc(OC3O[C@H](CO)[C@@H](O)[C@H](O)[C@H]3O)c1C2=O (some centres undefined)	-	-	0	0	93.8	-
CCc1ccc(CN2CCC(n3nccc3NC(=O)c3ccccc3)CC2)o1	0	0	0	0	0	-
O=C(c1ccc(C#CC2(O)CCCCC2)cc1)N1CCN(C(c2ccccc2)c2ccccc2)CC1	0	0	53.4	0	0	0
O=C(Cc1cccs1)Nc1nnc(Cc2ccccc2)s1	0	0	83	0	0	0
Cc1ccc(NC(=O)c2ccc(S(=O)(=O)N3CCCC3)cc2)cc1	0	0	0	0	0	-
O=C(NC1CCCC1)C(c1ccccn1)N(C(=O)c1csnn1)c1ccccc1F (centres undefined)	0	0	0	0	0	-
O=C1CC(Nc2ccccc2)C(=O)N1c1ccc(N2CCOCC2)cc1 (centres undefined)	0	0	0	0	0	0
Cc1ccc2c(c1C)NC(C(=O)O)C1CC=CC21 (centres undefined)	-	-	71	0	0	87!
CCC1=NN2C(=N)/C(=C\c3ccc(OCc4cc(=O)n5nc(CC)sc5n4)c(OC)c3)C(=O)N=C2S1	0	0	-	-	-	62.9
c1ccc(C(c2ccccn2)c2ccccn2)cc1	0	0	0	0	0	0
Cc1ccc(S(=O)(=O)N(C)c2ccc(C(=O)NCC(c3ccco3)N(C)C)cc2)cc1 (centres undefined)	-	-	-	0	-	-
CCOc1ccc(N=C/C=C/c2ccccc2)c(O)c1	0	0	0	0	0	0
CC(C)(C(=O)O)n1cncn1	0	0	0	0	0	0
Cc1ccccc1NCC(=O)N/N=C\C=C\c1cccc([N+](=O)[O-])c1	0	0	0	0	0	0
CCOC(=O)C(=O)Nc1ccc(OCc2ccccc2)cc1	0	0	0	0	0	0
CCc1ccccc1N(C(=O)c1snc(C(N)=O)c1N)C(C(=O)NCC1CCCO1)c1ccc(N(C)C)cc1 (centres undefined)	0	0	-	-	-	-
SMILES	GPR7 antagonist	HCV NS3 hel inh	core dimer inh	ZTA DNA inh	EBNA-1 inh	EBV gp42 block
COc1ccc(C(=O)Nc2nnc(Cc3ccccc3)s2)c(OC)c1	0	0	68	0	0	-
Cc1cccc(N(C(=O)Cn2nnc3ccccc32)C(C(=O)NCc2ccco2)c2ccncc2)c1 (centres undefined)	0	0	0	0	0	0
C=CCN=c1scc(-c2ccccc2)n1/N=C/c1ccccn1	0	0	0	84	0	0
O=C(CSCC(=O)NC1CC1)Nc1ccc2ccccc2c1	20	0	-	-	-	0
Cc1ccc(NC(=S)NCc2ccc(S(N)(=O)=O)cc2)cc1Cl	20.1	0	0	0	0	0
COc1ccc(/C=C2\SC(c3ccc(C)cc3)=NC2=O)cc1OC	0	0	0	0	0	52.9
COc1ccc(O)c(/C=C2/SC(=S)N(Cc3ccccc3)C2=O)c1	0	0	0	0	0	-
NC(=O)c1ccc(NC(=O)C2CCCC2)cc1	0	0	0	0	0	-
CN(CC(=O)Nc1ccc(F)cc1)C(=O)c1cc(-c2ccco2)nc2ccccc12	-	-	50	0	0	-
Cc1cc(N)ccc1-n1c(C)ccc1C	0	0	0	55	29	0
CCOC(=O)C1=c2s/c(=C\c3ccncc3)c(=O)n2C(N)=C(C(=O)OC)C1c1ccncc1 (centres undefined)	0	0	0	0	0	0
Cn1cnnc1SCC(=O)Nc1cc(S(=O)(=O)N2CCCCC2)ccc1Cl	0	0	0	0	0	0
N#Cc1c(C#N)c(O)c2ccccc2c1O	0	0	0	0	0	68.3
Cc1ccn2cc(-c3ccc4c(c3)NC(=O)CO4)nc2c1	17	0	0	0	0	0
C=CCn1c(SCc2cc(=O)n3ccsc3n2)nnc1C1CCCCC1	0	0	68.5	0	0	0
CCOc1ccc(C(=O)C(CCC(CN(C)C)C(=O)c2ccc(OCC)cc2)CN(C)C)cc1 (centres undefined)	0	0	-	-	-	0
CCn1c(NC(=O)c2cccc(Cn3cc(Cl)cn3)c2)nc2ccccc21	0	0	0	0	0	0
Cn1c(=O)c(Nc2ccc(O)cc2)c2c3c(cccc31)C(=O)c1ccccc1-2	0	0	0	0	0	127
COc1ccccc1N/C(N)=N/c1nc(C)cc(C)n1	0	0	0	0	0	0
COc1ccc(NC(=O)CC2C(=O)N(c3ccc(F)cc3)C(=S)N2NC(=O)c2ccccc2)cc1 (centres undefined)	0	0	0	0	0	0
Cc1nc2ccc(NC(=O)c3ccc(Cl)c(NC(=O)c4cccs4)c3)cc2s1	0	0	48.4	0	0	0
O=C(OCC(=O)c1ccc(Cl)s1)c1cnccn1	0	0	54	0	0	-
Cc1ccccc1CSCC(=O)NC(=O)NCc1ccco1	0	0	57.6	0	0	0
CCOC(=O)c1[nH]c(C)c(CN(C(C)=O)c2ccc(OCC)cc2)c1C	22.1	0	0	0	0	0
COc1ccc(C(=O)COC(=O)c2cccnc2Cl)c(OC)c1	0	0	68	0	0	0
SMILES	GPR7 antagonist	HCV NS3 hel inh	core dimer inh	ZTA DNA inh	EBNA-1 inh	EBV gp42 block
O=C(Cc1cccs1)Nc1nnc(CCc2ccccc2)s1	14	0	0	0	0	0
Cc1cc(C)c2cc3c(ccn3C3OC[C@H](O)[C@H](O)[C@H]3O)cc2n1 (some centres undefined)	0	0	0	0	0	94
N#Cc1ccc(C23CC4(C2)[C@H](CN(P(=O)(c2ccccc2)c2ccccc2)[C@@H]4c2ccccc2)C3c2ccc(Cl)nc2)cc1 (some centres undefined)	-	-	53.4	0	0	0
NNC(=O)c1oc2nc(-c3cccs3)cc(-c3ccco3)c2c1N	0	0	0	0	0	-
CCCCC1(C)OC(=O)C(=Cc2ccc(N(CC)CC)cc2)C(=O)O1 (centres undefined)	0	0	0	0	0	74.5
O=C(NC1CCCCC1)C(c1ccc(F)cc1)N(Cc1ccco1)C(=O)Cn1nnc2ccccc21 (centres undefined)	0	0	0	0	0	0
COc1ccc(/C=C/C(=O)Oc2ccc(/C=N\NC(=O)c3ccc(F)cc3)cc2)cc1	0	0	0	0	0	0
